Tests used:
α9^α10TM2TM3loop = test: ACh-evoked currents, two-electrode voltage-clamp in X. laevis oocytes; format: cell-based, rat; conditions: 1 mM ACh; α9^α10TM2TM3loop injected alone or co-injected with α9
How it was run: (§1)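 Rat subunit cRNAs (0.01–1.0 ng in 50 nl water, 1:1 molar ratio when co-injected) were injected into stage V–VI X. laevis oocytes kept in Barth's solution at 18 °C. Oocytes were preloaded 3 h with 100 µM BAPTA-AM.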

α9α10 nAChR = α9α10 nAChR (Rattus norvegicus, UniProt P43144+Q9JLB5); conditions: prolonged ACh application; cited from earlier work
α9E202Qα10 = test: ACh-evoked currents, two-electrode voltage-clamp in X. laevis oocytes; format: cell-based, rat; conditions: 1 mM ACh; α9E202Qα10 mutant receptor
How it was run: as §1

homomeric α9 nAChR = conditions: cited from earlier work
α9E72Qα10 = test: ACh-evoked currents, two-electrode voltage-clamp in X. laevis oocytes; format: cell-based, rat; conditions: 1 mM ACh; α9E72Qα10 mutant receptor
How it was run: as §1

α9α10^α9TM2TM3loop = α9α10^α9TM2TM3loop (Rattus norvegicus, UniProt P43144+Q9JLB5, A292S/P291A/S288I/S294N); test: ACh-evoked currents, two-electrode voltage-clamp in X. laevis oocytes; format: cell-based; conditions: prolonged (1 min) ACh application
Chain of α9α10^α9TM2TM3loop (P43144 26-479, stated change not applied): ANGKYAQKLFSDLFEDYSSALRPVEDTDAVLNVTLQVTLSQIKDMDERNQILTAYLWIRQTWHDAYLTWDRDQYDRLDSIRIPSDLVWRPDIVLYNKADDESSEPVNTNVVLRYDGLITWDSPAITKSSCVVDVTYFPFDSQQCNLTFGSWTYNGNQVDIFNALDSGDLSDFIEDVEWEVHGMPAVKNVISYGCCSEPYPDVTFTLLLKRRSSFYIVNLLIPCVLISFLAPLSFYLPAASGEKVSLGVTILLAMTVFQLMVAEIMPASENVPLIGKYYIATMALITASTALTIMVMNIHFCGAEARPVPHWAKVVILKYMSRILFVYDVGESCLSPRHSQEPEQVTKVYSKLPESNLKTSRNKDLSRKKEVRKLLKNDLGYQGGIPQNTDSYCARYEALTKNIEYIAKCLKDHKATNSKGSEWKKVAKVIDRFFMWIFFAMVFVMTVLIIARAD
Chain of α9α10^α9TM2TM3loop (Q9JLB5 25-447 S288I/P291A/A292S/S294N): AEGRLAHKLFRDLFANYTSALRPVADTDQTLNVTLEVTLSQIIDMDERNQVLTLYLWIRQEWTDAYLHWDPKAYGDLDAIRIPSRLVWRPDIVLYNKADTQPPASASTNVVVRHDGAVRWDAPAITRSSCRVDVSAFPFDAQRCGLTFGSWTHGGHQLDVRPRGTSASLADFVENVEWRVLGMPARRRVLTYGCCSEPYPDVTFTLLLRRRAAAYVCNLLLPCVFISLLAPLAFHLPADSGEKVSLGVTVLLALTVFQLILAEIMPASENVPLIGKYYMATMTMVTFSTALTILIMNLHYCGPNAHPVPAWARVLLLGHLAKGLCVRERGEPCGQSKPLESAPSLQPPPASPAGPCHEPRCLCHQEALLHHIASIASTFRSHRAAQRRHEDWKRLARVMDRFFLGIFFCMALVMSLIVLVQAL

Chain of α9α10 nAChR (P43144 26-479): as the sequence (P43144 26-479, stated change not applied) above
Chain of α9α10 nAChR (Q9JLB5 25-447): as the sequence (Q9JLB5 25-447 S288I/P291A/A292S/S294N) above, with I264S, A267P, S268A, N270S counted along it

For `CC(=O)OCC[N+](C)(C)C` [ACh, Acetylcholine], the “response to ACh (in words)” value (α9^α10TM2TM3loop) is given as “did not render functional receptors”, the “remaining current after 20 s of the peak response to ACh” value (from here on “remaining current after 20 s”) (α9α10 nAChR) is given as 57.1 ± 4.3% and the “response to ACh (in words)” value (α9E202Qα10) is given as “failed to respond”. The “maximal amplitude of responses” value (homomeric α9 nAChR; 100 µM ACh, absence of extracellular Ca^2+) was 182 ± 20 nA, the EC50 (homomeric α9 nAChR; ACh concentration-response, ref 45 (Verbitsky et al. 2000)) was 11.4 ± 0.8 µM and the “remaining current after 20 s” value (homomeric α9 nAChR; prolonged application of a high ACh concentration) was 94.9 ± 1.6%. The “response to ACh (in words)” value (α9E72Qα10) was “failed to respond” and the “remaining current after 20 s” value (α9α10^α9TM2TM3loop) was 61.9 ± 4.6%.
